Test results: ChEMBL document CHEMBL3872263, “Synthesis and biological evaluation of phosphate isosters of fosmidomycin and analogs as inhibitors of Escherichia coli and Mycobacterium smegmatis 1-deoxyxylulose 5-phosphate reductoisomerases” (Bioorg Med Chem, 2017)

Legend:
Escherichia coli [1] = test: Activity at Escherichia coli DXR assessed as ratio of Kcat to Km […] in presence of NADPH by Lineweaver-burk plot method
Escherichia coli [2] = test: Growth inhibition of fosmidomycin resistant Escherichia coli incubated overnight by paper disc diffusion method; assay type: functional
[3] = Inhibition of Escherichia coli His6-tagged DXR preincubated for 2 mins in presence of NADPH followed by DXP substrate addition
In short: (§1)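 Recombinant His-tagged DXR was assayed at 37°C in 50 mM Tris/HCl pH 7.5 with 3 mM MgCl2 and 2 mM DTT. The enzyme was pre-incubated for 2 min with NADPH and the inhibitor at a range of concentrations, then DXP was added to start the reaction and residual activity was measured. IC50 was read from a plot of percent residual activity versus log inhibitor concentration.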

Escherichia coli [4] = test: Growth inhibition of Escherichia coli XL1 blue at 80 nmol/disc incubated overnight by paper disc diffusion method; assay type: functional
In short: (§2)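 Paper disc diffusion on E. coli XL1 Blue growing on LB-agar; 6 mm paper discs impregnated with test compound at the stated amount per disc; plates incubated overnight at 37°C, then growth inhibition read.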

[5] = Inhibition of Mycobacterium smegmatis His6-tagged DXR preincubated for 2 mins in presence of NADPH followed by DXP substrate addition; parameters: species or system Mycolicibacterium smegmatis; in short: as §1
Escherichia coli [6] = test: Growth inhibition of Escherichia coli XL1 blue at 400 nmol/disc incubated overnight by paper disc diffusion method; assay type: functional; in short: as §2
Escherichia coli [7] = test: Growth inhibition of Escherichia coli XL1 blue at 160 nmol/disc incubated overnight by paper disc diffusion method; assay type: functional
In short: (§3)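 Paper disc diffusion assay on E. coli XL1 Blue grown in LB agar. 6 mm paper discs were impregnated with the stated amount of compound, and plates were incubated overnight at 37°C.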

Escherichia coli [8] = test: Growth inhibition of Escherichia coli XL1 blue at 2 nmol/disc incubated overnight by paper disc diffusion method; assay type: functional; in short: as §2
Escherichia coli [9] = test: Growth inhibition of Escherichia coli XL1 blue at 100 nmol/disc incubated overnight by paper disc diffusion method; assay type: functional; in short: as §3

Q: For `CC(=O)[C@@H](O)[C@H](O)COP(=O)(O)O`, which kcat/Km (Escherichia coli [1]) is on record?
A: 412000 M⁻¹ s⁻¹

Q: For `CN(O)C(=O)CCCP(=O)(O)O`, which “diameter of the inhibition zone (DIZ)” value (Escherichia coli [2]) is on record?
A: 18 mm

Q: And the IC50 [3]?
A: 48 nM

Q: And the “diameter of the inhibition zone (DIZ)” value (Escherichia coli [4])?
A: 30 mm

Q: Which results are given for `O=C(CCOP(=O)(O)O)NO`?
A: IC50 [5]: 9200 nM; diameter of the inhibition zone (DIZ) (Escherichia coli [6]): <10 mm; IC50 [3]: 2600 nM

Q: Which “diameter of the inhibition zone (DIZ)” value (Escherichia coli [6]) does the source give for `O=C(CCCP(=O)(O)O)NO` here?
A: 12 mm

Q: What about the IC50 [3] of the same compound?
A: 170 nM

Q: With `CC(=O)[C@@H](O)[C@H](O)CCP(=O)(O)O` as the compound, how does the kcat/Km (Escherichia coli [1]) read?
A: 11700 M⁻¹ s⁻¹

Q: With `CN(O)C(=O)CCOP(=O)(O)O` as the compound, how does the “diameter of the inhibition zone (DIZ)” value (Escherichia coli [7]) read?
A: 20 mm

Q: What about the IC50 [5] of the same compound?
A: 233 nM

Q: And the IC50 [3]?
A: 46 nM

Q: Which “diameter of the inhibition zone (DIZ)” value (Escherichia coli [8]) does the source give for `CC(=O)N(O)CCCP(=O)(O)O` [FR-900098] here?
A: 32 mm

Q: And the IC50 [3]?
A: 4 nM

Q: With `O=CN(O)CCOP(=O)(O)O` as the compound, how does the “diameter of the inhibition zone (DIZ)” value (Escherichia coli [7]) read?
A: 24 mm

Q: And the IC50 [5]?
A: 2100 nM

Q: What about the IC50 [3] of the same compound?
A: 342 nM

Q: For `CC(=O)N(O)CCOP(=O)(O)O`, which IC50 [5] is on record?
A: 279 nM

Q: And the IC50 [3]?
A: 77 nM

Q: What about the “diameter of the inhibition zone (DIZ)” value (Escherichia coli [9]) of the same compound?
A: 27 mm

Q: With `O=CN(O)CCCP(=O)(O)O` [FOSMIDOMYCIN] as the compound, how does the “diameter of the inhibition zone (DIZ)” value (Escherichia coli [8]) read?
A: 34 mm

Q: And the IC50 [3]?
A: 42 nM
